Experimental data reported in article PMC8319936 (ACS Omega, 2021).

Legend:
Rat pharmacokinetics = assay type: in vivo, Sprague Dawley rats; conditions: Sprague Dawley, plasma
Summary of the method: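 Sprague Dawley rats (N = 3) were dosed i.v. at 1 mpk in 70% PEG or by oral gavage as a methylcellulose suspension. Serial blood samples were anticoagulated and centrifuged to plasma. Parent compound was quantified in plasma, and PK parameters were calculated by noncompartmental analysis.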

[1] = target: catalytic domain of human MMP13 (Homo sapiens, UniProt P45452); experiment: Biochemical MMP-13 FRET assay; conditions: vs compound 13
[2] = target: catalytic domain of recombinant human MMP-8 (Homo sapiens, UniProt P22894); experiment: MMP-8 biochemical assay
Summary of the method: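 FRET cleavage assay with 2 nM recombinant human MMP-8 catalytic domain and 2 μM quenched FRET peptide substrate. Incubated 30 min at 28 °C/80% humidity; fluorescence read at ex 485/em 535 nm.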

[3] = tested on: collagen antibody-induced arthritis; experiment: Murine collagen antibody-induced arthritis; assay type: in vivo, female B10.RIII mice; conditions: 100 mg/kg twice daily oral gavage from day 4, day 14
Summary of the method: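 Female B10.RIII mice, 8–10 weeks old, received 2 mg anti-collagen II monoclonal antibody cocktail i.p., then 37.5 μg LPS i.p. 3 days later. From day 4, compounds or vehicle (1% CMC, 0.015% Tween 80, 10 mL/kg) were given by oral gavage twice daily. Each limb was scored visually daily, days 3–14, and group mean computed. Body weight recorded every other day.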

hPPB = assay type: in vitro ADME; conditions: human
PAMPA permeability = assay type: in vitro ADME
Caco-2 permeability = assay type: in vitro ADME; conditions: human, Caco-2, pH 7.4
Summary of the method: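 Caco-2 cells were seeded at 80,000 cells/cm2 on polycarbonate Transwell filters and grown 21–25 days. Monolayers were pre-equilibrated with HBSS pH 7.4 for 30 min at 37 °C. Dosing solution was 50 mM nominal in HBSS, stirred overnight at room temperature, filtered and added apically (A/B) or basolaterally (B/A). Receiver sampled at 15–150 min, in duplicate. Papp (cm/s) by LC/MS/MS.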

Chain of catalytic domain of recombinant human MMP-8 (P22894 100-262 limits assumed): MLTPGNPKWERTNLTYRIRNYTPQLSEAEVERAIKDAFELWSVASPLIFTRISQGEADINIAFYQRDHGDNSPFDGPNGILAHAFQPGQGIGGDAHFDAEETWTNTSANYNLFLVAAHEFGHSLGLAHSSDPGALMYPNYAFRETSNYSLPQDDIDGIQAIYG

| Compound | half-life (Rat pharmacokinetics) [h] | loss of potency relative to 13 [1] [fold] | IC50 [2] [µM] | overall mean arthritic score vs vehicle control [3] | hPPB (% bound) (hPPB) | Papp (PAMPA permeability) [×10⁻⁶ cm/s] | Papp A→B at 150 min, 50 mM (Caco-2 permeability) [×10⁻⁶ cm/s] | Papp B→A at 150 min, 50 mM (Caco-2 permeability) [×10⁻⁶ cm/s] |
| --- | --- | --- | --- | --- | --- | --- | --- | --- |
| CCNC(=O)c1nc(-c2ccc3[nH]c(-c4nc(C)no4)cc3c2)c(C)[nH]1 [Compound 15, 4-Methyl-5-[2-(3-methyl-[1,2,4]oxadiazol-5-yl)-1H-indol-5-yl]-1H-imidazole-2-carboxylic Acid Ethylamide] | 1.8 | – | – | – | – | – | – | – |
| Cc1noc(-c2cc3cc(-c4[nH]c(C(=O)NCc5ccccc5)nc4C)ccc3[nH]2)n1 [Compound 21, 4-Methyl-5-[2-(3-methyl-[1,2,4]oxadiazol-5-yl)-1H-indol-5-yl]-1H-imidazole-2-carboxylic Acid Benzylamide] | – | 10 | – | – | – | – | – | – |
| Cc1noc(-c2cc3cc(-c4nc(C(=O)NCc5ccncc5)[nH]c4C)ccc3[nH]2)n1 [Compound 17, 4-Methyl-5-[2-(3-methyl-[1,2,4]oxadiazol-5-yl)-1H-indol-5-yl]-1H-imidazole-2-carboxylic Acid (Pyridin-4-ylmethyl)-amide] | 0.9 | – | 3.1 | significantly reduced | 93 | 29 | 3.5 | 9 |
